Screens: PubChem, several laboratories
PKD1 inh – inhibitors of human PKD1 kinase, biochemical, fluorescence polarization; Serine/threonine-protein kinase D1 (Homo sapiens), Q15139; PKD1 kinase fluorescence polarization assay; inhibition, % (no concentration beside the values); 0.056% of 200,000 active; AID 797, 2007
ABCG2 inh – ABCG2 efflux pump inhibitors, primary screen, multiplex with ABCB1, IgMXP3 cells, flow cytometry; inhibition, % at 6.6 µM; Broad substrate specificity ATP-binding cassette transporter ABCG2 (Homo sapiens), Q9UNQ0; JC-1 efflux; 0.1% of 190,000 active;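 active means inhibition above 80%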;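 further: 0% = DMSO and 100% = nicardipine control wells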
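Read-out basis: Efflux inhibition in percent versus controls | Test system: ABCG2 IgMXP3 and barcoded ABCB1 CCRF-Adr cell mix | Quantity: 3 million cells/mL in well | Schedule: 10 min at 25 °C | Control set: Nicardipine as high control, DMSO as low control | Reagent: JC-1 as fluorescent efflux pump substrate | Signal: Flow cytometry of retained JC-1 fluorescence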
Avidin fluor – green autofluorescence of compounds with avidin beads – biophysical, 488/530 nm, flow cytometry, artefact control, profiling panel; 0.38% of 220,000 active; fluorescence (KMESF) at 10 µM; compound fluorescence 488/530 nm; active compounds read high; in the data active means fluorescence above about 47
GSH fluor – compound fluorescence on glutathione beads, profiling panel, artefact control, biophysical, 488/530 nm, flow cytometry. GSH beads flow cytometry, compound fluorescence 488/530 nm; active compounds read high. fluorescence (KMESF) at 10 µM. 0.25% of 190,000 active. AID 1776, 2009; in the data active means fluorescence above about 89;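 further: glutathione beads carrying GST-tagged Bcl family fusion proteins plus one bare bead set; values are compound well signal with DMSO vehicle wells as background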
L major viab – Leishmania major promastigote growth inhibition, primary screen; Leishmania major promastigotes, resazurin fluorescence viability; inhibition, % at 10 µM; 9% of 200,000 active;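 further: promastigotes grown with compound for 44 hours at 28 °C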
ABCB1 inh – ABCB1 efflux pump inhibitors, primary screen, cell-based, multiplex, flow cytometry, ABCG2 counter-screen; ATP-dependent translocase ABCB1 (Homo sapiens), P08183; CCRF-Adr cells, JC-1 efflux; inhibition, % at 6.6 µM; 0.067% of 190,000 active; AID 1326, 2008; in the data active means inhibition above about 40%;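 further: 0% = vehicle and 100% = reference inhibitor; higher value means more JC-1 retained so stronger ABCB1 efflux block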
Active calls of the source: *; · = no result shown. This is one part of a sample in which hits are shown more often than they occur. Unless noted, no stated cut-off is given here; in the data, active means inhibition above about 50%; inactive means the rest.

SMILES	PKD1 inh	ABCG2 inh	Avidin fluor	GSH fluor	L major viab	ABCB1 inh
O=C1NC(=O)N(Cc2ccccc2)C(=O)/C1=C\C=C\c1ccco1	3	-4	9	20	77*	-2
O=C(/C=C/c1ccc2c(c1)OCO2)c1c(O)n(CCC2=CCCCC2)c(=O)[nH]c1=O	0	-1	15	20	32	0
Clc1ccc2c(c1)C(OC1CN3CCC1CC3)c1ccccc1CS2 (configuration not stated)	12	4	17	11	100*	1
Cc1ccc(N2C(=O)NC(=O)/C(=C\C=C\c3ccco3)C2=O)cc1	·	·	10	·	·	·
Cc1cc(C=C2C(=O)N(C)C(=S)N(C)C2=O)c(C)n1C1CCCCC1	2	7	6	28	21	0
COc1ccccc1CN1CCCC(C(=O)c2ccccc2SC)C1 (configuration not stated)	5	-1	2	16	68*	0
COc1ccc(CCNCc2ccncc2)cc1	7	3	3	36	90*	5
COc1cccc(C(=O)C2CCCN(Cc3ccccn3)C2)c1 (configuration not stated)	-2	0	10	18	2	0
COc1ccc(OCC#CCN2CCC(C)CC2)cc1	-8	0	9	14	23	0
O=C(Nc1ccc(Cl)cc1C(=O)c1ccccc1)c1ccccc1	-14	1	39	12	69*	0
COc1ccc(S(=O)(=O)NC(CC(=O)N2CCC3(CC2)OCCO3)c2ccco2)cc1 (configuration not stated)	-2	0	9	31	-3	1
COc1ccc(/C=C/C(=O)c2c(O)n(CCC3=CCCCC3)c(=O)[nH]c2=O)cc1	-4	-2	11	12	77*	-1
Oc1ccc2ccccc2c1CN1CC=C(c2ccccc2)CC1	0	-2	13	74	4	0
CN1CCN(c2ccc(S(=O)(=O)C(F)(F)F)cc2[N+](=O)[O-])CC1	-1	8	9	11	51*	1
CN1CCN(C(=O)COc2ccc(Oc3ccccc3)cc2)CC1	-9	0	11	17	-7	0
COc1cc2c(cc1/C=C/[N+](=O)[O-])OCO2	-2	1	12	9	100*	0
O=S(=O)(c1ccccc1)N1CCCCC1c1cccnc1 (configuration not stated)	8	2	7	19	25	0
O=[N+]([O-])c1cccc(CN2CCN(Cc3ccc(Cl)cc3)CC2)c1	3	24	11	15	85*	3
Cc1ccccc1Cc1c(C)nc2nc(SCC(=O)N3CCC4(CC3)OCCO4)nn2c1C	-4	0	2	40	73*	0
Oc1ccc(Br)cc1CN1CCN(c2ccccc2)CC1	-13	-1	8	11	11	0
CNCCc1nc(N)n[nH]1	-10	2	12	12	-2	0
O=[N+]([O-])c1ccc(C2[C@H]3C(c4ccccc4)=NC4(CCCC4)N23)cc1 (some centres not stated)	-6	54	23	11	-4	2
CCC(C)N1C(=O)/C(=C\c2cc3c4c(c2)CCCN4CCC3)C(=O)NC1=S (configuration not stated)	11	6	11	27	98*	3
O=C(CNC(=O)c1cccc(Cl)c1)Nc1ccc(Br)cc1C(=O)c1ccccc1	-9	1	17	11	59*	·
COCCCn1c(-c2ccc(OC)cc2)cc(C(=O)NC2CCCCCCC2)c1C	-3	20	13	5	98*	4
CC(C)(C)c1nc(NCc2ccc3c(c2)OCO3)c2nnn(Cc3ccccc3Cl)c2n1	-12	0	4	141*	-8	0
O=C(COc1ccc(Cl)cc1)N(c1ccccc1Cl)C1CN2CCC1CC2 (configuration not stated)	·	·	6	·	·	·
